A selection: hits, their analogues and other compounds. The true share with any hit is near 2.4%.
DNMT1 inh: blocks human DNA methyltransferase DNMT1; P26358; 360,000 tested, 0.83% active; AID 588458; DNMT1 molecular beacon, Hinp1I cleavage, fluorescence; inhibition (reported as % activation of signal), % at 10 µM; in the data active = inhibition above about 50%
STEP inh: blocks human striatal-enriched tyrosine phosphatase | P54829 | recombinant STEP, OMFP fluorogenic substrate, fluorescence | inhibition, % at 20 µM | 360,000 tested, 0.25% active | AID 588621;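 active = inhibition at 20 µM, scaled per plate between control wells, above about 37%, limit read from the data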;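 also: 0% = DMSO with enzyme and substrate and 100% = substrate only without enzyme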
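System: STEP (striatal-enriched tyrosine phosphatase) enzyme, cell-free; medium: Bis-Tris pH 6.0 buffer with DTT, detergent; dosing: 20 µM, 1% DMSO; times: reaction 20 min, ambient temperature; detection: fluorescence, 480/540 nm; read-out basis: normalized % inhibition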
Scp-1 inhibitor: blocks human Scp-1 phosphatase activity | Q9GZU7 | Recombinant Scp1, phosphopeptide, malachite green phosphate absorbance | inhibition, % at 20 µM | 340,000 tested, 0.88% active | AID 493091;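 active = inhibition above about 50% at 20 µM, limit read from the data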;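 also: plate controls were DMSO wells with enzyme for no effect and wells lacking enzyme for full effect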
Target sequence (Q9GZU7 76-261 limits assumed): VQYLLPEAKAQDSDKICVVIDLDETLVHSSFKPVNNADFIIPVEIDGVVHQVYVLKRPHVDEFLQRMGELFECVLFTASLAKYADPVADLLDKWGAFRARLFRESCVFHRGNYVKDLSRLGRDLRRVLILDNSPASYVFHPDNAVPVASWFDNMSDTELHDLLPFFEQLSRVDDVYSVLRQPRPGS
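Material – SCP-1 phosphatase catalytic domain, residues 76-261 · Buffer or medium – Acidic Tris acetate buffer with magnesium and detergent · Also added – Phospho 17-mer peptide substrate · Compound – single 20 µM dose, 1% DMSO · Times – 45 min room-temperature reaction, 5 min colour, 30 min stabiliser · Technique – Phosphate-binding colour reagent, absorbance read at 630 nm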
NadD block: NadD (S. aureus) enzyme inhibition | inhibition, % at 20 µM | 360,000 tested, 0.78% active | purified NadD enzyme, colorimetric absorbance read-out; in the data active = inhibition above about 26%
SUMO1-SIM PPI: alters human SUMO1 binding to SIM partners; SUMO1 binding to a labelled peptide, TR-FRET, 1 h; 360,000 tested, 0.33% active; inhibition, % at 20 µM; in the data active = inhibition above about 37%
Target sequence (P63165 whole entry, looked up): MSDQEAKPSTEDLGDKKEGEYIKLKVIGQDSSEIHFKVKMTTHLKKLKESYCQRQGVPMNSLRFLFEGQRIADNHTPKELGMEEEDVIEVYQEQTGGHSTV
LMPTP block: LMPTP (human) inhibition | inhibition, % at 20 µM | P24666 | recombinant LMPTP-A, OMFP fluorogenic substrate, fluorescence intensity | 360,000 tested, 0.22% active;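 active = compounds that cut the enzyme signal by at least half of the control window in the single-dose screen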;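 also: plate controls were DMSO wells with enzyme plus substrate for no effect and substrate without enzyme for full effect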
Target sequence (P24666 whole entry, looked up): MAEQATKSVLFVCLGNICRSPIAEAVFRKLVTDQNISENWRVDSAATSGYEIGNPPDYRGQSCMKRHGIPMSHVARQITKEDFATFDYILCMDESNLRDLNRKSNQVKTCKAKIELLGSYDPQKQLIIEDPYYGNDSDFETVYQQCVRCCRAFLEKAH
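Assay system: LMPTP-A enzyme. Input: 0.625 nM LMPTP-A final. Probe or stimulus: 400 µM OMFP. Compound dosing: single 20 µM dose. Schedule: 50 min dark incubation at room temperature. Detection: fluorescence intensity of OMFP turnover product. Read-out: percent inhibition versus substrate-only and uninhibited controls. Benchmarks: no-enzyme low control, uninhibited high control.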
NadD conf: NadD (S. aureus) inhibition, single concentration confirmation; 2,000 tested, 13% active; inhibition, % at 20 µM; purified S. aureus NadD, colorimetric enzyme assay; shares compounds with NadD block; in the data active = inhibition mostly above about 42%, no sharp cut-off; inactive = mostly below about 42%
Numbers without * were called inactive.

Results for O=C(CC1N=C2c3ccccc3N=C(SCc3ccc(Cl)cc3)N2C1=O)NCc1ccco1 (stereo unspecified) ?
DNMT1 inh: 29.8; STEP inh: 4.2; Scp-1 inhibitor: 9.9; NadD block: 49.1*; SUMO1-SIM PPI: 5.7; LMPTP block: 3.0; NadD conf: 59.5*

How did C=CCn1c(C)cc(-c2csc(NC(=O)CCc3nc4ccccc4c(=O)[nH]3)n2)c1C do in these assays?
DNMT1 inh: 3.7; STEP inh: -3.9; Scp-1 inhibitor: 6.8; NadD block: 51.6*; SUMO1-SIM PPI: 0.3; LMPTP block: 7.4; NadD conf: 28.3

What do the screens show for `COc1cccc(-n2c(SCC(=O)N3CCc4ccccc43)nnc2-c2c[nH]c3ccccc23)c1`?
DNMT1 inh: 27.3; STEP inh: 4.7; Scp-1 inhibitor: -3.9; NadD block: 38.4*; SUMO1-SIM PPI: 4.0; LMPTP block: 0.5; NadD conf: 7.4

What do the screens show for `COC(=O)CCCC1=CC2=CC(=O)C(C)(OC(=O)c3cccs3)C(=O)C2=CN1Cc1ccc2c(c1)OCO2` (stereo unspecified)?
DNMT1 inh: 21.9; STEP inh: 3.9; Scp-1 inhibitor: 12.2; NadD block: 35.6*; SUMO1-SIM PPI: -5.7; LMPTP block: 25.5; NadD conf: 27.7

What do the screens show for `Cc1ccc2[nH]c(=O)c(CN(CCc3ccccc3)C(c3nnnn3Cc3ccco3)C(C)C)cc2c1` (stereo unspecified)?
DNMT1 inh: -10.3; STEP inh: -1.7; Scp-1 inhibitor: 0.8; NadD block: 53.9*; SUMO1-SIM PPI: -26.5; LMPTP block: 5.2; NadD conf: 56.5*

How did CCCCCC(=O)Nc1nc(C)c(-c2csc(Nc3cc(Cl)ccc3OC)n2)s1 do in these assays?
DNMT1 inh: -36.6; STEP inh: 1.1; Scp-1 inhibitor: 4.0; NadD block: 42.0*; SUMO1-SIM PPI: 11.7; LMPTP block: 1.3; NadD conf: 38.5

Results for CSc1ccccc1NC(=O)CN(C)C(=O)/C=C/c1ccccc1 ?
DNMT1 inh: 2.4; STEP inh: -0.2; Scp-1 inhibitor: 2.0; NadD block: -5.0; SUMO1-SIM PPI: -7.4; LMPTP block: -0.5

Results for CCCCOc1ccc(-c2c(C#N)c(N)[nH]c(=S)c2C#N)cc1 ?
DNMT1 inh: -3.6; STEP inh: 2.3; Scp-1 inhibitor: -10.7; NadD block: 31.0*; SUMO1-SIM PPI: -8.2; LMPTP block: 1.8; NadD conf: 28.8

Results for CCCCCC(=O)N1CC2(CC(c3cccc(NC(=O)CC(c4ccccc4)c4ccccc4)c3)=NO2)C[C@@H]1C(N)=O (stereo partly specified) ?
DNMT1 inh: -14.7; STEP inh: 2.1; Scp-1 inhibitor: -4.4; NadD block: 9.8; SUMO1-SIM PPI: 1.8; LMPTP block: 2.5

What do the screens show for `Fc1ccccc1Nc1n[nH]c(=S)s1`?
DNMT1 inh: 3.4; STEP inh: -1.5; Scp-1 inhibitor: 12.5; NadD block: 9.8; SUMO1-SIM PPI: 0.3; LMPTP block: 4.2

Results for O=C(NC(=S)Nc1nc(-c2cccc([N+](=O)[O-])c2)cs1)c1cc(Cl)ccc1Cl ?
DNMT1 inh: -0.3; STEP inh: 0.4; Scp-1 inhibitor: 1.9; NadD block: 30.4*; SUMO1-SIM PPI: -4.5; LMPTP block: 0.8; NadD conf: 7.8

What do the screens show for `CC(C)(C)c1ccc(NC(=O)c2ccc3c(c2)S(=O)(=O)c2ccccc2C3=O)cc1`?
DNMT1 inh: 14.8; STEP inh: 1.6; Scp-1 inhibitor: -5.2; NadD block: 27.9*; SUMO1-SIM PPI: 2.8; LMPTP block: -0.2; NadD conf: 9.1

Results for N#CC1(NC(=O)CN2C(=O)c3ccc([N+](=O)[O-])cc3C2=O)CCCCC1 ?
DNMT1 inh: -2.6; STEP inh: -2.1; Scp-1 inhibitor: -3.9; NadD block: -2.9; SUMO1-SIM PPI: -29.2; LMPTP block: -1.6

How did CCC(=O)N1N=C(c2ccc(Cl)cc2)CC1c1ccco1 (stereo unspecified) do in these assays?
DNMT1 inh: -0.9; STEP inh: 4.4; Scp-1 inhibitor: -9.5; NadD block: -2.2; SUMO1-SIM PPI: -3.4; LMPTP block: -0.5

What do the screens show for `C[C@H](CO)N1C[C@H](C)[C@H](CN(C)S(=O)(=O)c2cn(C)cn2)Oc2ccc(NC(=O)Nc3ccc(C(F)(F)F)cc3)cc2CC1=O`?
DNMT1 inh: -10.5; STEP inh: -2.3; Scp-1 inhibitor: -4.4; NadD block: -8.5; SUMO1-SIM PPI: -2.0; LMPTP block: 0.1

Results for CCOc1ccc(NS(=O)(=O)c2ccc(Cl)c(N=Nc3c(O)[nH]c(=S)[nH]c3=O)c2)cc1Br ?
DNMT1 inh: -7.0; STEP inh: 7.1; NadD block: 38.8*; SUMO1-SIM PPI: 6.4; LMPTP block: 0.8; NadD conf: 63.0*

Results for O=C(O)/C=C/C(=O)N(CC1CCCO1)C1CC(=O)N(c2c(Cl)cccc2Cl)C1=O (stereo unspecified) ?
DNMT1 inh: 5.7; STEP inh: -2.3; Scp-1 inhibitor: 17.4; NadD block: -3.0; SUMO1-SIM PPI: 5.5; LMPTP block: -2.3

How did Cc1ccc(NC(=O)NNC(=O)c2snnc2C)cc1 do in these assays?
DNMT1 inh: 0.8; STEP inh: 1.1; Scp-1 inhibitor: -11.8; NadD block: 13.4; SUMO1-SIM PPI: -3.7; LMPTP block: 0.5

What do the screens show for `CC(=O)Nc1c(NC(=O)CC#N)[nH]c2c(c1=O)c(=O)n(C)c(=O)n2C`?
DNMT1 inh: -1.5; STEP inh: -0.9; Scp-1 inhibitor: -8.0; NadD block: 3.9; SUMO1-SIM PPI: -0.3; LMPTP block: -1.2

What do the screens show for `CCC(=O)N1N=C(c2ccccc2)CC1c1ccccc1` (stereo unspecified)?
DNMT1 inh: 0.3; STEP inh: 0.0; Scp-1 inhibitor: -2.0; NadD block: 0.5; SUMO1-SIM PPI: -1.5; LMPTP block: -1.3

What do the screens show for `O=C(NCc1cccnc1)C1CCN(C(=O)c2ccc(Cl)cc2Cl)CC1`?
DNMT1 inh: -2.9; STEP inh: 2.4; Scp-1 inhibitor: -5.0; NadD block: -1.1; SUMO1-SIM PPI: 3.2; LMPTP block: 0.2

Results for Cc1cccc(N2CCN(C(=O)c3ccc4nc(-c5ccco5)c(-c5ccco5)nc4c3)CC2C)c1 (stereo unspecified) ?
DNMT1 inh: -6.0; STEP inh: 8.7; Scp-1 inhibitor: 16.9; NadD block: 41.8*; SUMO1-SIM PPI: 1.9; LMPTP block: 5.3; NadD conf: 8.4

Results for COc1ccc(C2Cc3ccccc3C(=O)O2)cc1 (stereo unspecified) ?
DNMT1 inh: 0.4; STEP inh: 2.8; Scp-1 inhibitor: 2.7; NadD block: -7.3; SUMO1-SIM PPI: -1.5; LMPTP block: -0.4

What do the screens show for `Cc1cccc(C)c1OC(=O)CCN1C(=O)C2C3C=CC(C4CC34)C2C1=O` (stereo unspecified)?
DNMT1 inh: 2.7; STEP inh: 0.2; Scp-1 inhibitor: -12.8; NadD block: -2.1; SUMO1-SIM PPI: 0.4; LMPTP block: 1.1
